Screening results as filed in PubChem BioAssay.
M1 ag = activates the M1 muscarinic receptor; CHO-M1 cells, Fluo-4 calcium fluorescence, agonist mode; active compounds read high; B-score at 10 µM; actives 3% (n = 64,000);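 active means fluorescence rise, raw or as B-score row- and column-corrected plate score, outside the 99.7% band of its plate's samples, either direction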
HEK293 NFkB inh = inhibitors of the PMA/ionomycin-induced NF-kB reporter in HEK293 cells; actives 0.21% (n = 62,000); inhibition, % at 3 µM; HEK-293 NF-kB luciferase reporter, luminescence;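 active means inhibition above the mean of all tested compounds plus 3 SD, cut at about 40% in these data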;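 further: 0% = stimulated DMSO wells and 100% = 10 µM reference inhibitor 5653914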
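System: NF-kB luciferase reporter HEK-293 cells | Replication: Single test | Control set: DMSO vs reference inhibitor | Evaluation: % inhibition | Schedule: 1 h pretreatment, 16 h stimulation, 37 °C | Probe or stimulus: PMA with ionomycin | Compound dosing: One dose, 3 µM | Detection: Luciferase luminescence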
D1 allo mod = allosteric modulators of human D1 dopamine receptor. P21728. HEK293 D1, CRE-luciferase, dopamine EC30 potentiation; actives deviate in either direction. B-score at 10 µM. actives 5.9% (n = 58,000). AID 641;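 active means luminescence count or its row- and column-corrected plate score outside the 99.7% band of the plate's sample wells, on either side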
Jurkat viability = cytotoxic compounds reducing Jurkat cell viability; inhibition, % at 4 µM; actives 1.2% (n = 56,000); Jurkat E6.1 viability, ATP luminescence, 48 h;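 active means inhibition above the mean inhibition of all tested compounds plus 3 SD, cut at about 28% in these data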
Htt clearance = mutant huntingtin protein clearance | HeLa Exon1htt(103Q)mCFP, aggregate imaging; zero = plate's median compound well | inhibition, % at 1.5 µM | actives 0.42% (n = 47,000) | AID 853;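 active means inhibition of aggregate fluorescence above about 70%, also judged a hit by eye on the cell image, limit read from the data, passing the limit was not always enough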;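 further: cells exposed to compound for three days before fixation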
M1 antag = blocks the rat M1 muscarinic receptor response to acetylcholine; CHO-M1 cells, Fluo-4 calcium, ACh EC80 antagonist mode; active compounds read low; actives 3.4% (n = 64,000); AID 628; P08482; B-score at 10 µM;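 active means calcium fluorescence response, raw or row-and-column corrected B-score, differing from the plate sample mean either way at a set confidence level, mostly lower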
Target sequence (P08482 whole entry, looked up): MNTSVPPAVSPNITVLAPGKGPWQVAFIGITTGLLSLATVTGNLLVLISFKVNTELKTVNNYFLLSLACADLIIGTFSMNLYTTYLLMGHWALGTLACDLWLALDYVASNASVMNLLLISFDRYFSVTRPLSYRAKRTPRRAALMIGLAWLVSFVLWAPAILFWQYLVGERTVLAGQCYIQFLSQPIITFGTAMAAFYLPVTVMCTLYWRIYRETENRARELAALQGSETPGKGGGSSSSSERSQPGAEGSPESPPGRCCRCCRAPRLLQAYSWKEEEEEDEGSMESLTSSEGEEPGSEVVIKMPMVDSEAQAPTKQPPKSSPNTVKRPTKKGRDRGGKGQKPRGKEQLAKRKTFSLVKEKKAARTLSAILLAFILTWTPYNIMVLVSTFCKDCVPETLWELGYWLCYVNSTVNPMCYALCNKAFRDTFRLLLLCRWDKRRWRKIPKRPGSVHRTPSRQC
Starred values were filed as active, the others as inactive; nt = no result shown. A selection: hits, their analogues and other compounds. The true share with any hit is near 9.5%.

SMILES | M1 ag | HEK293 NFkB inh | D1 allo mod | Jurkat viability | Htt clearance | M1 antag
CCOC(=O)N1CCC(Nc2ccc3nnc(-c4ccccc4)n3n2)CC1 | 0.93 | 3 | -3* | 1 | nt | -1.6
CN(C)CC(C(=O)c1ccccc1)c1ccccc1 (centres undefined) | 0.65 | 32 | -1.3 | 101* | nt | -1.6
CCOC(=O)C(C(C)=O)C(c1ccc(OCCC(C)C)cc1)C(C(C)=O)C(=O)OCC (centres undefined) | nt | nt | nt | nt | 0 | nt
CCCCC(=O)Nc1ccc(C(=O)N2CCN(c3ccccc3OC)CC2)cc1 | -0.051 | 12 | -0.04 | -5 | 10 | 3.4*
O=C(O)Cn1c(-c2cscn2)nc2ccccc21 | -0.89 | 1 | -0.12 | -5 | nt | 0.068
COc1cc(C2/C(=C(/O)c3ccc(F)cc3)C(=O)C(=O)N2CCCC(=O)O)ccc1O (centres undefined) | -0.33 | 9 | -3.9* | -3 | nt | -0.2
Cc1cccc(N2CCN(C(=O)c3cc4c(C)nc5ccccc5c4o3)CC2)c1C | 0.31 | 8 | -0.86 | -1 | nt | -0.61
CCOc1ccccc1NC(=O)CN(c1ccc(OC)cc1)S(=O)(=O)c1c(C)noc1C | 0.48 | 36 | nt | 93* | -50 | -0.035
C/C=C/Cn1c(SC)nc2c1c(=O)[nH]c(=O)n2C | -0.57 | 11 | -0.78 | 6 | nt | 0.061
Cc1oc2cc3c(C(=O)OCCN(C)C)c(C)oc3cc2c1C(=O)OCCN(C)C | 0.86 | 78* | -3.4* | 6 | nt | 0.5
Cn1c(=O)c2cc(S(=O)(=O)NCCC(=O)NC3CCCCCCC3)ccc2n(C)c1=O | 0.55 | 15 | -3.6* | 1 | nt | 0.99
O=C(CN1CCCC1)NCC12CC3CC(CC(C3)C1)C2 | 0.58 | -4 | 0.11 | -2 | nt | -0.13
CCN(CC)C(=O)c1sc2nc(-c3cccs3)cc(-c3cccs3)c2c1N | 15* | nt | 0.0067 | nt | nt | -0.18
COc1cccc(NC(=O)C2CCCN(S(=O)(=O)c3ccc(-n4cnnn4)cc3)C2)c1 (centres undefined) | 0.045 | 26 | -4.1* | 3 | nt | -0.17
CCNc1nc2c(c(=O)n(C)c(=O)n2C)n1Cc1ccc(Cl)cc1 | 2.6* | 15 | nt | 58* | nt | -0.72
CCCCCn1c(SCCCC)nc2c1c(=O)[nH]c(=O)n2C | -0.43 | 2 | 20* | -3 | 17 | 0.41
O=C(Nc1ccc(N2CCCC2)cc1)c1cccc(F)c1 | 0.74 | -27 | -4.9* | 69* | -85 | -0.16
O=C(Cc1ccccc1)N1CCCC(c2nc(-c3ccc(S(=O)(=O)N4CCCC4)cc3)no2)C1 (centres undefined) | nt | nt | nt | nt | 18 | nt
N#CC1=C(N)Oc2cc(N)ccc2C1C1CCCCC1 (centres undefined) | -0.31 | 19 | 0.62 | 84* | 27 | 0.31
COc1ccccc1Nc1nc(N)nc(CN2CCc3ccccc3C2)n1 | -0.2 | -1 | 0.84 | -4 | -14 | -1.7
CCN(CC)CCCN1C(=O)C(=O)/C(=C(/O)c2ccc3c(c2)CC(C)O3)C1c1ccncc1 (centres undefined) | 0.3 | nt | nt | nt | nt | 0.37
Cc1ccc(NC(=O)CSc2nnc(-c3ccco3)c(-c3ccco3)n2)cc1 | 0.63 | nt | nt | nt | 2 | -0.09
CNC(=O)c1ccc(-c2sc3nc(N4CCOCC4)c4c(c3c2N)CC(C)(C)OC4)o1 | nt | nt | nt | nt | 22 | nt
Cc1cc(NC(=O)CSc2nc3ccccc3c(=O)n2C2CCCC2)no1 | -0.092 | 20 | 0.71 | 71* | nt | 0.5
CCOC(=O)Nc1cc(=O)c2ccccc2o1 | 0.15 | 12 | -0.019 | 90* | nt | -0.18
SMILES | M1 ag | HEK293 NFkB inh | D1 allo mod | Jurkat viability | Htt clearance | M1 antag
Cc1oc(-c2ccccc2Cl)nc1CSCC(=O)N1CCCC1 | 0.13 | 87* | 0.017 | 39* | 42 | -0.96
CCOC(=O)CNC(=O)Nc1ccccc1C(=O)OC | 0.26 | nt | -0.094 | nt | nt | 0.32
COc1ccccc1-n1c(SCC(=O)N2CCCCC2)nnc1-c1ccccc1O | -1.3 | 13 | -0.17 | -3 | nt | -0.84
COC(=O)c1sc2ccccc2c1N | 0.061 | 3 | 2.8 | 1 | nt | -0.21
COC(=O)c1cc(-c2ccc(OC)c(OC)c2)n[nH]1 | -0.12 | 1 | 7* | nt | nt | 0.68
O=C(O)c1ccc(N2CCCCC2)cc1 | -0.38 | 3 | -0.066 | -13 | nt | -2.4
Cc1ccccc1Cn1nnc(-c2cccc(C(=O)O)c2)n1 | 0.59 | -53 | -2.7* | -4 | nt | -0.5
O=C(NCc1ccco1)c1ccc(=O)[nH]n1 | -0.78 | nt | nt | nt | 72* | 0.48
COCCn1c(C)cc(C(=O)COC(=O)c2cc3c(s2)CCC3)c1C | -0.29 | 15 | -0.53 | 3 | -9 | -2.3
CCOC(=O)c1cc2c(=O)n3cccc(C)c3nc2n(CCOC)c1=NC(=O)c1ccncc1 | -0.51 | 9 | -0.75 | 4 | -97 | 0.39
CCn1c(SCC(=O)N2CCN(S(=O)(=O)c3ccccc3)CC2)nnc1-c1cccs1 | -1.4 | 16 | -1.8 | 15 | 21 | -1.4
CC(C)CC1(C)NC(=O)N(CCN2C(=O)c3ccccc3C2=O)C1=O (centres undefined) | -0.12 | 2 | -0.085 | 0 | -8 | 0.64
Nc1c(S(=O)(=O)c2cccs2)c2nc3ccccc3nc2n1Cc1cccs1 | 0.16 | 9 | 0.58 | -12 | 10 | -0.066
CCOC(=O)N1CCN(C(=O)c2oc3ccc(S(=O)(=O)N4CCCCC4)cc3c2C)CC1 | -1.3 | 23 | 1.1 | -1 | -41 | 0.31
CCN1CCN(c2ncc(C(=O)N3CCN(c4ccccc4OC)CC3)c3ccccc23)CC1 | -1 | 26 | -0.77 | -4 | 6 | -10*
O=c1c2ccccc2nc2sc3ccccc3n12 | -0.046 | -15 | -0.062 | -3 | -16 | -0.066
Cc1cc(N2CCN(C)CC2)nc2ccc(NC(=O)CCC(=O)NCc3ccco3)cc12 | -1.1 | 11 | 0.08 | 5 | -19 | 0.075
C=CS(=O)(=O)c1ccc(Oc2ccc(S(=O)(=O)C=C)cc2)cc1 | -1.1 | 81* | -4.8* | 100* | nt | 0.51
O=C(c1ccc(Cl)cc1)C1C2C(=O)N(c3ccccc3)C(=O)C2C2CCCN21 (centres undefined) | 15* | 5 | 0.26 | -2 | -33 | 0.86
Cc1cccc(NC(=O)c2cc(-c3ccco3)nc3ccccc23)n1 | -0.21 | 18 | -3.7* | 5 | -36 | -2
O=C(O)c1ccc2c(c1)N(Cc1ccccc1)C(=O)c1ccccc1S2=O (centres undefined) | -0.2 | -8 | 0.26 | -6 | nt | 0.44
COc1ccc(C)cc1NC(=O)c1cc2c(C)nc3ccccc3c2o1 | -0.46 | 13 | 0.87 | 0 | nt | -0.12
CCOC(=O)CC1=C(C(=O)OCC)C(c2ccc(C)o2)C(C#N)=C(N)O1 (centres undefined) | 0.29 | 16 | 0.065 | 9 | nt | 0.058
O=C(OCc1cc(Cl)ccc1OC(F)F)c1cc(S(=O)(=O)O)ccc1O | -1 | -2 | nt | -7 | nt | -1.1
Cc1cccc(-n2nc3c(c2NC(=O)CCC2CCCCC2)CS(=O)C3)c1C (centres undefined) | 0.061 | 5 | -1.2 | 0 | nt | -0.15
CCCCCOP(=O)(OCCCCC)C1(NS(=O)(=O)c2ccccc2)C=CC(=O)c2ccccc21 (centres undefined) | nt | nt | nt | nt | 5 | nt
CCn1c(SCC(=O)Nc2cc(C)on2)nc2sc(C)c(C)c2c1=O | -0.15 | 8 | 6.9* | -5 | nt | 1.2
COC(=O)c1sccc1NC(=O)CN1CCN(c2ccc(F)cc2)CC1 | 0.0054 | 11 | -1.2 | 4 | nt | 0.6
